# Screens from PubChem.
# GSK3beta inhib – human GSK3beta kinase inhibitors, primary screen, biochemical, cell-free homogeneous, HTS; Glycogen synthase kinase-3 beta (Homo sapiens), P49841; GST-GSK3beta kinase, ADP-Glo luminescence, 60 min; hits give low values; activity score (negative = inhibition), % at 10 µM; hit rate 0.038% among 300,000; AID 2097, 2009;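 active means more than half of replicate wells score below -50%, meaning over 50% inhibition versus plate controls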;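 further: 0% = median DMSO wells and -100% = median GW8510 positive control wells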
#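 Test system – GST-tagged human GSK3beta kinase, cell-free · Incubation – 60 min enzyme reaction, room temperature · Signal – ADP-Glo luminescence · Also added – peptide substrate and ATP at 25 µM · Controls – DMSO neutral wells and GW8510 at 20 µM as positive · Buffer or medium – Tris/MgCl2 kinase buffer · Measure – Luminescence-derived activity versus plate DMSO and GW8510 wells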
# Dyrk1A ADPGlo – rat Dyrk1A kinase inhibitors, primary screen, biochemical, single point, plate reader. Dual specificity tyrosine-phosphorylation-regulated kinase 1A (Rattus norvegicus), Q63470. inhibition, % at 12.5 µM. ADP-Glo luminescence, NFATc1 peptide. hit rate 0.43% among 310,000; in the data active means inhibition above about 50%;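 further: plate controls were vehicle with enzyme for no effect and no enzyme for full effect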
# Arr AP2 block – inhibitors of beta-arrestin/AP2 binding, primary screen, biochemical, GPCR trafficking, flow cytometry | FITC-arrestin peptide / GST-AP2 beads; AP2 beta2 appendage carries R879A mutation | AID 504490, 2011 | beta-arrestin 1 C-terminal peptide binding to AP2 beta2-adaptin appendage (human) | inhibition, % at 10 µM | hit rate 0.31% among 340,000;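 active means inhibition above a set limit, near 3 SD of compounds lacking own fluorescence, cut at about 54% in these data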;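 further: plate controls were DMSO wells for no effect and 5 µM unlabelled arrestin peptide for full effect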
#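 Material – GST-tagged AP2 beta2-adaptin appendage (R879A) on 4 µm glutathione beads · Probe or stimulus – fluorescein-tagged arrestin peptide at 50 nM final · Timing – 12 min plus 1 h, RT · Detection – bead flow cytometry, FITC channel · Read-out basis – inhibition as reduced fluorescein signal on beads, percent · Medium – PBS plus Tween 20 (0.05%) and BSA (0.1%)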
# GSK3 alpha inh – blockers of GSK3A enzyme activity – biochemical, luminescence, cell-free homogeneous, HTS, primary screen | Glycogen synthase kinase-3 alpha (Homo sapiens), P49840 | GSK-3 alpha kinase, ADP-Glo luminescence, 60 min | inhibition, % at 10 µM | hit rate 0.1% among 320,000 | AID 2650, 2010;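 active means more than half of replicates show inhibition above 20%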;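 further: GST-tagged GSK-3 alpha with peptide substrate and 25 µM ATP; 0% = DMSO neutral wells and 100% = GW8510 positive control wells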
# STK33 kinase inh – inhibitors of purified STK33 kinase, primary screen, biochemical, ADP-Glo luminescence, homogeneous, cell-free; hit rate 0.073% among 320,000; inhibition, % at 10 µM; MBP phosphorylation;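 active means inhibition at or above 25%, using the most active replicate where run in duplicate; inactive means inhibition below 25%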
# Target sequence (Q9BYT3 whole entry, looked up): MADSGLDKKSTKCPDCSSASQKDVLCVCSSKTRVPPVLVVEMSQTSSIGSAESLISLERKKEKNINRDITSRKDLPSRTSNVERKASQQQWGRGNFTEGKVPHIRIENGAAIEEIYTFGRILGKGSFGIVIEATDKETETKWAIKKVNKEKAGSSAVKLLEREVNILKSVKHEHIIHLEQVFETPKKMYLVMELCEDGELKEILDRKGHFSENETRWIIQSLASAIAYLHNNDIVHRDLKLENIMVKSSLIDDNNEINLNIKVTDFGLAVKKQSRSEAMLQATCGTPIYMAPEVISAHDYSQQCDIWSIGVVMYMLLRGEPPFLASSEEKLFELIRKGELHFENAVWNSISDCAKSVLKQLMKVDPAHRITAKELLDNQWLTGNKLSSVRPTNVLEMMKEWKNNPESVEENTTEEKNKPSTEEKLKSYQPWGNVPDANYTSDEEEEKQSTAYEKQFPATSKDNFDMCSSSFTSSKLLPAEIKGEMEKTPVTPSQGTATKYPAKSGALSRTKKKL
# Rin1-Abl PPI inh – inhibitors of Rin1-Abl protein binding, primary screen, biochemical, TR-FRET; Tyrosine-protein kinase ABL1 (Homo sapiens) + Ras and Rab interactor 1 (Homo sapiens), …; inhibition, % at 7.35 µM; hit rate 0.4% among 360,000; AID 588664, 2011; in the data active means inhibition above about 5%, passing the limit was not always enough
# Rin1 Abl conf – Rin1-Abl binding inhibitor retest, confirmation, biochemical, TR-FRET. shares compounds with Rin1-Abl PPI inh. hit rate 49% among 1,300. purified proteins. inhibition, % at 7.35 µM
# GFP quench – GFP fluorescence inhibitors and quenchers, artefact control for Rin1-Abl interaction inhibitor project, biochemical. shares compounds with Rin1-Abl PPI inh. inhibitors/quenchers counterscreen. inhibition, % at 6.75 µM. hit rate 8.5% among 1,300. AID 602125, 2011;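 further: ABL1-eGFP fusion protein alone without its partner RIN1-SBP; 0% = protein with vehicle and 100% = wells lacking protein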
# GFP quench dose – GFP fluorescence inhibitors and quenchers, dose response, artefact control for Rin1-Abl interaction inhibitor project, biochemical. shares compounds with Rin1-Abl PPI inh. IC50, µM. AID 602182, 2012. GFP fluorescence interference/quenching counterscreen. 230 tested, under 10 active; call rule not given here;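 further: ABL1-eGFP fusion protein alone without its RIN1 binding partner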
# An asterisk follows results filed as active; nt = no result given. In the library only some 0.99% were active in any assay of this set; here they are far more common. Unless noted, no stated cut-off is given here; in the data, active means inhibition above about 6.5%; inactive means the rest.
SMILES,GSK3beta inhib,Dyrk1A ADPGlo,Arr AP2 block,GSK3 alpha inh,STK33 kinase inh,Rin1-Abl PPI inh,Rin1 Abl conf,GFP quench,others
Cc1nc(Nc2cccc(O)c2)c2c3c(sc2n1)CCC3,5,15,2,-1,1,46*,45*,-1,GFP quench dose=>68
CCOC(=O)CCCCC(=O)c1[nH]c(=O)[nH]c1CSc1nc(-c2ccccc2)c(C#N)c(=O)[nH]1,0,nt,2,3,-2,61*,75*,1,GFP quench dose=>68
O=c1oc2ccccc2n1CCCCCn1c(=O)oc2ccccc21,-2,-13,9,-1,-2,4.8*,-1,-1,
CC(NC(=O)c1ccc2c(c1)C(=O)N(Cc1cccnc1)C2=O)c1ccccc1 (configuration not stated),-1,3,-13,-4,-1,1,nt,nt,
Cc1ccc(S(=O)(=O)NN2CCCCCC2)cc1,nt,nt,nt,nt,nt,3,nt,nt,
CC1=NN(c2ccc(N)cc2)C(=O)C1,-1,-1,17,-2,-1,5,nt,nt,
CCOc1ccc(-c2nnc(N3CCOCC3)c3ccccc23)cc1,-1,-1,31,-1,-3,12*,6.7*,-1,
Cc1ccc(-c2[nH]c3cc(C(=O)NCCCn4ccnc4)ccc3c(=O)c2O)cc1,3,-3,-10,-3,1,19*,11*,11*,
c1ccc(CN2CC[C@@H](Nc3nccn4ccnc34)C2)cc1,nt,nt,nt,nt,nt,-3,nt,nt,
CCN(CC)Cc1cc(O)c(CN(CC)CC)cc1O,-1,2,33,nt,nt,11*,1,5,
COc1ccc(CCN(Cc2ccccn2)C(=S)Nc2cccc(SC)c2)cc1OC,-3,-2,-12,-3,-2,0,nt,nt,
COC(=O)c1sccc1NC(=O)COc1ccccc1Cl,2,-1,-2,4,1,7.4*,-2,1,
Cc1ccc(-c2nnc(SCc3nc(N)nc(Nc4ccccc4C)n3)n2N)cc1,3,2,-1,-1,-2,18*,0,-1,
CCOC(=O)c1c(NC(=O)CN(C)C2CCN(C)CC2)sc(C(=O)Nc2ccccc2)c1C,-4,1,8,0,0,7.6*,-1,-1,
Cc1ccc(NC(=O)CN(C)C(=O)CSc2nc3ccccc3c(=O)n2CCO)cc1,nt,-9,13,nt,nt,11*,9.0*,0,
CC12CCC(=O)N1C(C(=O)N1CCN(S(=O)(=O)c3ccc(Br)cc3Cl)CC1)CS2 (configuration not stated),-2,-3,45,0,0,19*,17*,2,GFP quench dose=>68
Cc1ccc(C(C(=O)NCC2CCCO2)N(C(=O)c2snc(C(N)=O)c2N)c2ccc3c(c2)OCCO3)cc1 (configuration not stated),nt,-5,8,-2,0,13*,14*,-2,
Cc1cccc(C(=O)Nc2cccc(C(=O)N/N=C/c3ccccn3)c2)c1,-9,11,-14,26,1,19*,-3,0,
CCSc1nc2sccc2c(=O)n1-c1ccccc1,0,-3,4,0,-2,-2,nt,nt,
Nc1nnc(SCCOc2ccccc2)s1,0,8,6,5,-1,4,nt,nt,
COc1cccc(/C=C2\SC(=S)N(C(C)C(=O)NC3C=CS(=O)(=O)C3)C2=O)c1 (configuration not stated),5,7,2,-2,1,1,nt,nt,
COCCNC(=O)c1cc(-c2ccccn2)nc2ccc(S(=O)(=O)N3CCC(C)CC3)cc12,-1,nt,27,0,-1,17*,-2,-1,
Cc1cc(C)cc(OCc2nnc(SCC(=O)c3ccc(Br)cc3)o2)c1,-5,-4,-5,-3,-3,4.7*,1,-1,
COc1ccc(S(=O)(=O)/N=C2\C=C(Nc3ccc(O)cc3)C(=O)c3ccccc32)cc1,-5,32,8,6,6,-4,nt,nt,
Cc1ccc(S(=O)(=O)N2CCCC2CNC(=O)C(=O)NCc2ccc3c(c2)OCO3)cc1 (configuration not stated),nt,nt,nt,nt,nt,10*,6,0,
SMILES,GSK3beta inhib,Dyrk1A ADPGlo,Arr AP2 block,GSK3 alpha inh,STK33 kinase inh,Rin1-Abl PPI inh,Rin1 Abl conf,GFP quench,others
CCN1C(=O)[C@H]2[C@@H](c3ccc(-c4cccc(Cl)c4)c(OC)c3)N[C@@](CC(C)C)(C(=O)OC)[C@H]2C1=O,-3,13,-1,-2,-1,3,nt,nt,
O[C@@H](c1cc(C(F)(F)F)nc2c(C(F)(F)F)cccc12)[C@H]1CCCCN1,3,0,-10,12,1,1,nt,nt,
CCOc1ccc(S(=O)(=O)N(CC(=O)NCc2ccncc2)c2ccc(C)cc2)cc1,1,1,9,0,-4,1,nt,nt,
Cc1cc(C(=O)Nc2cccc(S(=O)(=O)N3CCCC3)c2)c2ccccc2n1,nt,-1,3,nt,nt,2,nt,nt,
CC(C)c1nc2oc3c(=O)[nH]cnc3c2c2c1COC(C)(C)C2,-1,-8,-8,-2,-2,3,nt,nt,
O=C(COC(=O)CC1CCCC1)Nc1ccc(Cl)cc1,nt,13,-5,nt,nt,-3,nt,nt,
CCOc1ccc(N(C(=O)c2snc(C(N)=O)c2N)C(C(=O)NC2CCCC2)c2ccncc2)cc1 (configuration not stated),2,0,18,-2,0,7.6*,3,0,
OCCN1CCN(c2cnc(-c3ccsc3)cn2)CC1,nt,nt,nt,nt,nt,6.3*,-4,1,
